From ChEMBL document CHEMBL1132300, “1,3-Disubstituted benzazepines as novel, potent, selective neuropeptide Y Y1 receptor antagonists” (J Med Chem, 1999)

Biological target: T1, Neuropeptide Y receptor type 1 (Homo sapiens, UniProt P25929)
T1 sequence (P25929 whole entry): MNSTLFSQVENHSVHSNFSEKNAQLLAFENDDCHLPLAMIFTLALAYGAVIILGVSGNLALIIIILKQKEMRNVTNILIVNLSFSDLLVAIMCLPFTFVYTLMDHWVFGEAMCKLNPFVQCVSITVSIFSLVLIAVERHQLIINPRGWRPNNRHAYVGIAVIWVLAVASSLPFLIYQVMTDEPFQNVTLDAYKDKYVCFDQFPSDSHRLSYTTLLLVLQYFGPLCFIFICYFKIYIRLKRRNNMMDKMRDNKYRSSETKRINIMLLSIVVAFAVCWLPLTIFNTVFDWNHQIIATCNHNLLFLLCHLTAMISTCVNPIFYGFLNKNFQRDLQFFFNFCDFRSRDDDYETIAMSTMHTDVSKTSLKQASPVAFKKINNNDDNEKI
Assay: In vitro binding affinity towards Neuropeptide Y receptor type 1 was determined as potency to displace [125I]-peptide YY binding to human neuroblastoma SK-N-MC cells
Type: cell-based
In short: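 Intact SK-N-MC cells grown 2 days, washed with HEPES (20 mM)-buffered Hank's solution pH 7.4 plus 1% BSA, then incubated with 0.1 nM [125I]PYY and varying concentrations of unlabeled compound at 37 °C for 60 min. Washed twice with ice-cold buffer, lysed in 1 N NaOH, gamma-counted. Nonspecific binding defined with 10^-6 M NPY.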

SMILES | Ki
COC(=O)Nc1cccc(CN2C(=O)C(NC(=O)Nc3ccccc3)CCc3ccccc32)c1 (stereo not drawn) | > 10 nM
CC(C)(C)NC(=O)Nc1cccc(CN2C(=O)C(NC(=O)Nc3ccccc3)CCc3ccccc32)c1 (stereo not drawn) | 75 nM
Nc1cccc(CN2C(=O)C(NC(=O)Nc3ccccc3)CCc3ccccc32)c1 (stereo not drawn) | > 10000 nM
CC(C)NC(=O)Nc1cccc(CN2C(=O)C(NC(=O)Nc3ccc4ccsc4c3)CCc3ccccc32)c1 (stereo not drawn) | 7.8 nM
O=C(Nc1cccc(CN2C(=O)C(NC(=O)Nc3ccccc3)CCc3ccccc32)c1)NC1CC1 (stereo not drawn) | 910 nM
CC(C)NC(=O)Nc1cccc(CN2C(=O)C(NC(=O)Nc3ccc4c(c3)OCO4)CCc3ccccc32)c1 (stereo not drawn) | 28 nM
CC(C)NC(=O)Nc1cccc(CN2C(=O)C(NC(=O)Nc3ccc4ocnc4c3)CCc3ccccc32)c1 (stereo not drawn) | 17 nM
CC(C)NC(=O)Nc1cccc(CN2C(=O)C(NC(=O)Nc3nccs3)CCc3ccccc32)c1 (stereo not drawn) | 160 nM
CNC(=O)Nc1cccc(CN2C(=O)C(NC(=O)Nc3ccccc3)CCc3ccccc32)c1 (stereo not drawn) | 7300 nM
CC(C)NC(=O)Nc1cccc(CN2C(=O)C(NC(=O)Nc3ccc(N(C)C)cc3)CCc3ccccc32)c1 (stereo not drawn) | 66 nM
CC(C)NC(=O)Nc1cccc(CN2C(=O)C(NC(=O)Nc3ccccc3F)CCc3ccccc32)c1 (stereo not drawn) | 7.6 nM
CC(C)NC(=O)Nc1cccc(CN2C(=O)C(COC(=O)Nc3ccccc3)CCc3ccccc32)c1 (stereo not drawn) | 4100 nM
CC(C)NC(=O)Nc1cccc(CN2C(=O)C(CNC(=O)Nc3ccccc3)CCc3ccccc32)c1 (stereo not drawn) | 1400 nM
CC(C)NC(=O)Nc1cccc(CN2C(=O)C(NC(=O)Nc3cc[nH]n3)CCc3ccccc32)c1 (stereo not drawn) | > 10000 nM
CC(C)NC(=O)Nc1cccc(CN2C(=O)C(NC(=O)Nc3ccc4sccc4c3)CCc3ccccc32)c1 (stereo not drawn) | 13 nM
CC(C)NC(=O)Nc1cccc(CN2C(=O)C(NC(=O)Nc3ccc4ccoc4c3)CCc3ccccc32)c1 (stereo not drawn) | 7.8 nM
CC(C)NC(=O)Cc1cccc(CN2C(=O)C(NC(=O)Nc3ccccc3)CCc3ccccc32)c1 (stereo not drawn) | 3800 nM
CC(C)NC(=O)Nc1cccc(CN2C(=O)C(/N=C(\N)Nc3ccc(O)cc3)CCc3ccccc32)c1 (stereo not drawn) | 2.9 nM
CC(C)NC(=O)Nc1cccc(CN2C(=O)C(NC(=O)Nc3ccc4ncccc4c3)CCc3ccccc32)c1 (stereo not drawn) | 56 nM
CC(C)NC(=O)Nc1cccc(CN2C(=O)C(NC(=O)Nc3cc(F)cc(F)c3)CCc3ccccc32)c1 (stereo not drawn) | 86 nM
CC(C)NC(=O)Nc1cccc(CN2C(=O)C(NC(=O)Nc3ccc4[nH]ncc4c3)CCc3ccccc32)c1 (stereo not drawn) | 26 nM

SMILES | Ki
CC(C)NC(=O)Nc1cccc(CN2C(=O)C(NC(=O)Nc3ccc(Cl)cc3)CCc3ccccc32)c1 (stereo not drawn) | 71 nM
CC(C)CNC(=O)Nc1cccc(CN2C(=O)C(NC(=O)Nc3ccccc3)CCc3ccccc32)c1 (stereo not drawn) | 140 nM
CC(C)NC(=O)Nc1cccc(CN2C(=O)C(OC(=O)Nc3ccccc3)CCc3ccccc32)c1 (stereo not drawn) | 450 nM
CC(C)NC(=O)Nc1cccc(CN2C(=O)C(NC(=O)Nc3ccc4scnc4c3)CCc3ccccc32)c1 (stereo not drawn) | 24 nM
CC(C)NC(=O)Nc1cccc(CN2C(=O)C(NC(=O)Nc3nc4ccccc4s3)CCc3ccccc32)c1 (stereo not drawn) | 690 nM
CC(C)NC(=O)Nc1cccc(CN2C(=O)C(NC(=O)Nc3ccc(-c4ccccc4)cc3)CCc3ccccc32)c1 (stereo not drawn) | 610 nM
CC(C)NC(=O)Nc1cccc(CN2C(=O)C(NC(=O)Nc3cccc(F)c3F)CCc3ccccc32)c1 (stereo not drawn) | 100 nM
CC(C)NC(=O)Nc1cccc(CN2C(=O)C(NC(=O)Nc3nncs3)CCc3ccccc32)c1 (stereo not drawn) | 150 nM
COc1ccc(NC(=O)NC2CCc3ccccc3N(Cc3cccc(NC(=O)NC(C)C)c3)C2=O)cc1 (stereo not drawn) | 80 nM
CC(C)NC(=O)Nc1cccc(CN2C(=O)C(NC(=O)Nc3ccc([N+](=O)[O-])cc3)CCc3ccccc32)c1 (stereo not drawn) | 88 nM
CC(C)NC(=O)Nc1cccc(CN2C(=O)C(N=C(Nc3ccc(O)cc3)NC(C)C)CCc3ccccc32)c1 (stereo not drawn) | 36 nM
CN(C(=O)OC(C)(C)C)c1cccc(CN2C(=O)C(NC(=O)Nc3ccccc3)CCc3ccccc32)c1 (stereo not drawn) | > 10000 nM
CC(C)NC(=O)Nc1cccc(CN2C(=O)C(NC(=O)Nc3ccccc3)CCc3ccccc32)c1 (stereo not drawn) | 43 nM
CC(C)NC(=O)Nc1cccc(CN2C(=O)C(NC(=O)Nc3ccc(F)cc3F)CCc3ccccc32)c1 (stereo not drawn) | 7.8 nM
CC(C)NC(=O)Nc1cccc(CN2C(=O)C(NC(=O)Nc3ccccc3)CCCc3ccccc32)c1 (stereo not drawn) | 56 nM
CC(C)NC(=O)Nc1cccc(CN2C(=O)C(NC(=O)Nc3ccc(F)cc3)CCc3ccccc32)c1 (stereo not drawn) | 29 nM
CC(C)NC(=O)Nc1cccc(CN2C(=O)C(NC(=O)Nc3ccc4c(c3)CCC4)CCc3ccccc32)c1 (stereo not drawn) | 17 nM
O=C(Nc1ccccc1)Nc1cccc(CN2C(=O)C(NC(=O)Nc3ccccc3)CCc3ccccc32)c1 (stereo not drawn) | > 10000 nM
O=C(Nc1ccccc1)NC1CCc2ccccc2N(Cc2cccc(NC(=O)N3CCOCC3)c2)C1=O (stereo not drawn) | > 10000 nM
CC(C)NC(=O)Nc1cccc(CN2C(=O)C(NC(=O)Nc3cnc4ccccc4c3)CCc3ccccc32)c1 (stereo not drawn) | 140 nM
CC(C)NC(=O)Nc1cccc(CN2C(=O)C(NC(=O)Nc3ccccc3)COc3ccccc32)c1 (stereo not drawn) | 470 nM

SMILES | Ki
C/N=C(/Nc1ccc(O)cc1)NC1CCc2ccccc2N(Cc2cccc(NC(=O)NC(C)C)c2)C1=O (stereo not drawn) | 7.3 nM
CC(C)NC(=O)Nc1cccc(CN2C(=O)C(NC(=O)Nc3ccc(N)cc3)CCc3ccccc32)c1 (stereo not drawn) | 200 nM
CC(C)NC(=O)Nc1cccc(CN2C(=O)C(N=C(NCCO)Nc3ccc(O)cc3)CCc3ccccc32)c1 (stereo not drawn) | 65 nM
O=C(Nc1ccccc1)NC1CCc2ccccc2N(Cc2cccc(NC(=O)Oc3ccccc3)c2)C1=O (stereo not drawn) | > 10000 nM
CC(C)OC(=O)Nc1cccc(CN2C(=O)C(NC(=O)Nc3ccccc3)CCc3ccccc32)c1 (stereo not drawn) | 690 nM
CC(C)NC(=O)Nc1cccc(CN2C(=O)C(NC(=O)Nc3ccccn3)CCc3ccccc32)c1 (stereo not drawn) | 240 nM
CC(C)NC(=O)Nc1cccc(CN2C(=O)C(NC(=O)Nc3ccc(O)cc3)CCc3ccccc32)c1 (stereo not drawn) | 82 nM
CC(C)NC(=O)Nc1cccc(CN2C(=O)C(NS(=O)(=O)c3ccccc3)CCc3ccccc32)c1 (stereo not drawn) | 5500 nM
CC(C)NC(=O)Nc1cccc(CN2C(=O)C(NC(=O)Nc3ccc4c(c3)OCCO4)CCc3ccccc32)c1 (stereo not drawn) | 18 nM
CC(C)NC(=O)Nc1cccc(CN2C(=O)C(NC(=O)Nc3ccc4c(c3)C(=O)NC4=O)CCc3ccccc32)c1 (stereo not drawn) | 25 nM
C/N=C(/Nc1ccccc1)NC1CCc2ccccc2N(Cc2cccc(NC(=O)NC(C)C)c2)C1=O (stereo not drawn) | 15 nM
NC(=O)Nc1cccc(CN2C(=O)C(NC(=O)Nc3ccccc3)CCc3ccccc32)c1 (stereo not drawn) | > 10000 nM
CC(C)NC(=O)Nc1cccc(CN2C(=O)C(NC(=O)Nc3ccc4c(c3)C(=O)N(C)C4=O)CCc3ccccc32)c1 (stereo not drawn) | 780 nM
CC(C)NC(=O)Nc1cccc(CN2C(=O)C(NC(=O)Nc3ccncc3)CCc3ccccc32)c1 (stereo not drawn) | 83 nM
CC(C)NC(=O)Nc1cccc(CN2C(=O)C(NC(=O)Oc3ccccc3)CCc3ccccc32)c1 (stereo not drawn) | 2100 nM
CC(C)NC(=O)Nc1nc(CN2C(=O)C(NC(=O)Nc3ccc(F)cc3F)CCc3ccccc32)cs1 (stereo not drawn) | > 10000 nM
CC(C)NC(=O)Nc1cccc(CN2C(=O)C(NC(=O)Nc3ccc4[nH]ccc4c3)CCc3ccccc32)c1 (stereo not drawn) | 18 nM
CC(C)NC(=O)Nc1cccc(CN2CCCCC(NC(=O)Nc3ccccc3)C2=O)c1 (stereo not drawn) | 7000 nM
CC(C)(C)OC(=O)Nc1cccc(CN2C(=O)C(NC(=O)Nc3ccccc3)CCc3ccccc32)c1 (stereo not drawn) | 1200 nM
CC(C)NC(=O)Nc1cccc(CN2C(=O)C(NC(=O)c3ccccc3)CCc3ccccc32)c1 (stereo not drawn) | > 10000 nM
CC(C)NC(=O)Nc1cccc(CN2C(=O)C(NC(=O)Nc3ccc4ncsc4c3)CCc3ccccc32)c1 (stereo not drawn) | 5.1 nM
